Experimental data taken from PubChem BioAssay.
Results filed as inconclusive are left out.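 The calls were made as follows, unless noted: active = growth inhibition above 25% in both replicates, a cutoff set 3 SD above the mean; inconclusive = above 25% in only one replicate; inactive = the rest.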

What was measured:
[1] = S. cerevisiae growth inhibition in permissive medium (OD615), pilot counter-assay for S. cerevisiae lifespan shortening project, permissive growth control (AID 705); conditions: OD615, 24 h, at 10 µM, stronger effect = higher value
Method in brief: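 Material: engineered DeaD yeast; compound dosing: one dose 10 µM, DMSO 0.25% final; measure: yeast growth inhibition indicated by reduced 24 h OD615; detection: OD615 turbidity read; incubation: cells pre-grown 4 h, then 24 h compound exposure, 30 °C humidified; medium: permissive synthetic complete medium with raffinose and galactose carbon sources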

[2] = S. cerevisiae growth inhibition in restrictive medium, OD615, pilot screen, restrictive growth control, yeast lifespan reduction project (AID 706;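 active = growth inhibition above a set limit, 3 SD over mean compound inhibition, in both replicates, cut at about 43% in these data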;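 also: modified DeaD lifespan yeast strain shifted to restrictive glucose medium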); conditions: OD615, 48 h, at 10 µM, stronger effect = higher value
Method in brief: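 material = engineered S. cerevisiae DeaD strain | medium = glucose-based CSMM-D restrictive medium | times = 4 h pre-incubation, 48 h exposure at 30 °C | technique = OD615 absorbance reading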

[3] = doxorubicin toxicity protection in MRP-1 cells – H69AR cells, CellTiter-Glo, duplicate, MRP-1 activator project, pilot screen (AID 807;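 active = viability increase at or above a cutoff of the median across tested compounds plus 3 SD, cut at about 8.5% in these data, passing the limit was not always enough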;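 also: compound pretreatment 18-22 h then 72 h combined with doxorubicin; 0% = doxorubicin alone and 100% = vehicle without doxorubicin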); conditions: H69AR viability with doxorubicin, CellTiter-Glo luminescence; at 10 µM; stronger effect = higher value
[4] = viability of HCT116 without oncogenic beta-catenin – human colon tumor cells, pilot screen (AID 823;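 active = cell viability at or below a set limit in both duplicate runs, the limit being the all-compound median minus 4 SD, cut at about 23% in these data, passing the limit was not always enough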;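 also: 0% = wells killed by 20 µM Hyamine and 100% = untreated DMSO cell wells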); conditions: HCT116 beta-catenin knockout viability, CellTiter-Glo, 60 h; at 10 µM; stronger effect = lower value
[5] = viability of PTEN-null HCT116 cells – cell-based, HCT116 clonal line, CellTiter-Glo, pilot screen (AID 824;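 active = viability at or below 27.92% in each of two runs, the all-compound median minus 4 SD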;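 also: 0% = 20 µM Hyamine control and 100% = vehicle cell control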); conditions: HCT116 PTEN-deleted viability, 60 h, at 10 µM, stronger effect = lower value
[6] = RAM pathway blockade in budding yeast – dse1pr::URA3 reporter, 5-FOA selection, pilot screen (AID 869;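 active = inhibition over a set limit, the all-compound mean plus 3 SD, in both replicate runs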;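 also: 0% = DMSO wells with no growth and 100% = 10 µM 1-NA-PP1 with full growth; RAM network block rescues cells from 5-FOA so hits raise OD615 growth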); conditions: S. cerevisiae dse1pr::URA3 5-FOA growth, OD615, 2 d; at 10 µM; stronger effect = higher value; strain carries analog-sensitive mutant Cbk1 kinase
[7] = RAM signaling pathway blockade in yeast – S. cerevisiae, Pdr1DBD-CYC8 efflux-inhibited sensitized strain, primary screen (AID 1298;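 active = RAM network inhibition above 8.4% in each of two replicates, 3 SD over the compound average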;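 also: 0% = DMSO untreated cells without growth and 100% = 10 µM 1-NA-PP1 full growth; higher means more yeast growth rescued from 5-FOA killing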); conditions: S. cerevisiae cbk1-as DSE1-URA3 strain, 5-FOA growth OD615, 2 d; at 50 µM; stronger effect = higher value

CCOC(=O)N1CCC(NC(=O)c2cc3c(-c4ccccc4F)nn(C)c3s2)CC1
inactive: growth inhibition [1] -7.38% | growth inhibition [2] -13.5% | viability increase [3] -3.97% | viability [4] 75.6% | viability [5] 84.2% | inhibition [6] 1.74% | RAM network inhibition [7] 0.42%

Cc1nc2nc[nH]c2cc1Br
inactive: growth inhibition [1] 5.74% | growth inhibition [2] 6.22% | viability increase [3] -2.75% | viability [4] 97.8% | viability [5] 100% | inhibition [6] 0.705% | RAM network inhibition [7] -0.41%

CC(=O)c1c(C)cc(C)c(CSc2nc(C)cc(=O)[nH]2)c1C
inactive: growth inhibition [1] 2.49% | growth inhibition [2] 19.8% | viability increase [3] 0.08% | viability [4] 83% | viability [5] 74.2% | inhibition [6] 0.245% | RAM network inhibition [7] 2.49%

Cc1ccc(OC(=O)CCC(=O)Nc2ccc(S(=O)(=O)Nc3cc(C)on3)cc2)cc1
inactive: growth inhibition [1] -2.27% | growth inhibition [2] 0.38% | viability increase [3] -1.11% | viability [4] 109% | viability [5] 106% | inhibition [6] 0.875% | RAM network inhibition [7] 3.97%

CCCn1c(N2CCN(Cc3cccc(C)c3)CC2)nc2c1c(=O)[nH]c(=O)n2C
inactive: growth inhibition [1] 5.6% | growth inhibition [2] 2.15% | viability increase [3] -5.06% | viability [4] 89.3% | viability [5] 82.8% | inhibition [6] 1.34% | RAM network inhibition [7] 2.5%

COc1cccc(-n2c(Cc3cc(=O)[nH]c(=O)[nH]3)nnc2SC(C)C)c1
inactive: growth inhibition [1] -12.3% | growth inhibition [2] 8.2% | viability increase [3] -0.34% | viability [4] 103% | viability [5] 100% | inhibition [6] 1.71% | RAM network inhibition [7] 3.35%

O=C(NC1CCCC1)C1c2ccccc2C(=O)N1CCCN1CCOCC1 (stereo not drawn)
inactive: growth inhibition [1] -2.13% | growth inhibition [2] -1.37% | viability increase [3] -1.72% | viability [4] 97.2% | viability [5] 98.4% | inhibition [6] 1.2% | RAM network inhibition [7] 1.51%

C1CCC2(CC1)C1=C(CCCC1)Nc1nnnn12
inactive: growth inhibition [1] -4.35% | growth inhibition [2] 1.16% | viability increase [3] -1.07% | viability [4] 93.5% | viability [5] 87.8% | inhibition [6] 2.16% | RAM network inhibition [7] 5.77%

CCOC(=O)CSC(CC)C(=O)Nc1nnc(CC)s1 (stereo not drawn)
inactive: growth inhibition [1] -15.4% | growth inhibition [2] -6% | viability increase [3] 2.67% | viability [4] 102% | viability [5] 96.6% | inhibition [6] 0.62% | RAM network inhibition [7] -0.27%

CC(=O)OC1c2c(ccc3ccc(=O)oc23)OC(C)(C)C1OC(=O)CC(C)C (stereo not drawn)
inactive: growth inhibition [1] -18.4% | growth inhibition [2] -10% | viability increase [3] 1.31% | viability [4] 84.7% | viability [5] 80.8% | inhibition [6] 1.1% | RAM network inhibition [7] 10%

COc1ccccc1C1N(c2cc(Cl)ccc2OC)C(=O)C2CCCN21 (stereo not drawn)
inactive: growth inhibition [1] 8.71% | growth inhibition [2] 3.69% | viability increase [3] -2.83% | viability [4] 98.7% | viability [5] 96.3% | inhibition [6] 0.445% | RAM network inhibition [7] 2.33%

CC(O)Cc1nsc(NC(=O)c2cccs2)n1 (stereo not drawn)
inactive: growth inhibition [1] -11.4% | growth inhibition [2] -8.99% | viability increase [3] -0.55% | viability [4] 104% | viability [5] 100% | inhibition [6] 0.84% | RAM network inhibition [7] 0.26%

O=C(/C=N/O)Nc1ccccc1C(=O)O
inactive: growth inhibition [1] -14.8% | growth inhibition [2] -16.7% | viability increase [3] -2.95% | viability [4] 97.1% | viability [5] 98.5% | inhibition [6] 2.12% | RAM network inhibition [7] 4.14%

CSc1nnc(NC(=O)c2cc3ccccc3oc2=O)s1
inactive: growth inhibition [1] -6.82% | growth inhibition [2] -6.74% | viability increase [3] -2.29% | viability [4] 93.8% | viability [5] 95.5% | inhibition [6] 1.24% | RAM network inhibition [7] 4.01%

Cc1ccc(S(=O)(=O)N2CCCC2C(=O)Nc2nccs2)cc1 (stereo not drawn)
inactive: growth inhibition [1] -15.2% | growth inhibition [2] -6.25% | viability increase [3] -1.37% | viability [4] 97% | viability [5] 98.6% | inhibition [6] -0.275% | RAM network inhibition [7] 4.76%

Cc1nc2ccc(S(=O)(=O)NC(C(=O)N3CCn4c3nc3ccccc34)C(C)C)cc2s1 (stereo not drawn)
inactive: growth inhibition [1] 0.9% | growth inhibition [2] 8.13% | viability increase [3] -1.67% | viability [4] 102% | viability [5] 97.2% | inhibition [6] 1.02% | RAM network inhibition [7] 5.83%

O=S(=O)(NC1=NCCCCC1)c1cccs1
inactive: growth inhibition [1] -0.86% | growth inhibition [2] -16.7% | viability increase [3] -0.2% | viability [4] 100% | viability [5] 98.2% | inhibition [6] 0.765% | RAM network inhibition [7] 5.54%

COC(=O)c1oc2ccc(Br)cc2c1NC(=O)CCCN1C(=O)c2ccccc2C1=O
inactive: growth inhibition [1] -10.3% | growth inhibition [2] -14.3% | viability increase [3] 0.98% | viability [4] 97.7% | viability [5] 98.5% | inhibition [6] 2.69% | RAM network inhibition [7] 7.77%

COc1ccccc1C(=O)NC(CCSC)C(=O)NCC(c1ccco1)N(C)C (stereo not drawn)
inactive: growth inhibition [1] -10.1% | growth inhibition [2] -0.55% | viability increase [3] -2.48% | viability [4] 87.2% | viability [5] 89.5% | inhibition [6] 1.89% | RAM network inhibition [7] 1.92%

Cc1ccc(OCC(=O)NCc2ccccn2)c(Br)c1
inactive: growth inhibition [1] 2.21% | growth inhibition [2] -9.19% | viability increase [3] -1.45% | viability [4] 97.8% | viability [5] 95% | inhibition [6] 0.22% | RAM network inhibition [7] 0.01%

N#CCn1nnc(-c2ccc3c(c2)OCO3)n1
inactive: growth inhibition [1] -5.24% | growth inhibition [2] 3.03% | viability increase [3] 3.41% | viability [4] 98.5% | viability [5] 103% | inhibition [6] 0.46% | RAM network inhibition [7] 0.16%

COc1ccc(N(CC(=O)Nc2ccc3c(c2)OCO3)S(=O)(=O)c2ccccc2)c(OC)c1
inactive: growth inhibition [1] -7.79% | growth inhibition [2] -13.1% | viability increase [3] -2.07% | viability [4] 71.8% | viability [5] 75.6% | inhibition [6] 2.93% | RAM network inhibition [7] 9.79%

O=C(CCCN1C(=O)CSc2ncccc21)N1CCN(Cc2ccccc2)CC1
inactive: growth inhibition [1] -1.92% | growth inhibition [2] -2.68% | viability increase [3] -2.06% | viability [4] 92.4% | viability [5] 91.7% | inhibition [6] 2.33% | RAM network inhibition [7] 2.55%

O=C1C(=O)N(CCCn2ccnc2)C(c2cccnc2)/C1=C(/O)c1ccc(Cl)cc1 (stereo not drawn)
inactive: growth inhibition [1] -11.6% | growth inhibition [2] -4.88% | viability increase [3] -0.32% | viability [4] 97.2% | viability [5] 98.6% | inhibition [6] 0.905% | RAM network inhibition [7] 1.1%
